Measurements taken from ChEMBL document CHEMBL3804782, “Targeting the BACE1 Active Site Flap Leads to a Potent Inhibitor That Elicits Robust Brain Aβ Reduction in Rodents” (ACS Med Chem Lett, 2016).
Values belong to the compound of their own block, whether it stands above or below them. The source made the active and inactive calls. The calls are words filed in the database; no cut-off is given here.

Legend:
Beta-secretase 1 = Beta-secretase 1 (Homo sapiens, UniProt P56817); assay: Inhibition of BACE1 in human H4 cells expressing APP751 Swedish mutant assessed as inhibition of amyloid beta 40 or amyloid beta 42 production incubated for 19 hrs by microplate reader analysis; format: cell-based
Sequence of Beta-secretase 1 (P56817 whole entry): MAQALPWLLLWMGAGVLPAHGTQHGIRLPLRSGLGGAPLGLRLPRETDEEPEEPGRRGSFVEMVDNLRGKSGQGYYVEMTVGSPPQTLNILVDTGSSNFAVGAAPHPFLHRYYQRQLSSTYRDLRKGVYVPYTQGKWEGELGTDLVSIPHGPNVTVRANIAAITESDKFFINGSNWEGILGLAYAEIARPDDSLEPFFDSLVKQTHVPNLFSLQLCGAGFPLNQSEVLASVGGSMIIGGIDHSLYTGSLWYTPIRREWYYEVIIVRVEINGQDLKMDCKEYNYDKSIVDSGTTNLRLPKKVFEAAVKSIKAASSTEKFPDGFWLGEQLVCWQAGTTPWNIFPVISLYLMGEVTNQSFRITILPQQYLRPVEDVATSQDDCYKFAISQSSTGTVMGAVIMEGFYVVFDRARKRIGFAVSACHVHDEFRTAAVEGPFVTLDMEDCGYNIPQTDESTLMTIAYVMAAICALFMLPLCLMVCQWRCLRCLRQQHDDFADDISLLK

[1] = Metabolic stability in human liver microsomes assessed as parent compound remaining at 0.5 uM after 10 mins; format: ADME; conditions: read-out: Stability
[2] = Metabolic stability in rat liver microsomes assessed as parent compound remaining at 0.5 uM after 10 mins; format: ADME; conditions: read-out: Stability
[3] = Metabolic stability in mouse liver microsomes assessed as parent compound remaining at 0.5 uM after 10 mins; format: ADME; conditions: read-out: Stability
Mus musculus = assay: Antialzheimer activity in mouse assessed as reduction in amyloid beta 42 level in brain at 10 mg/kg, po by ELISA relative to control; format: functional
Rattus norvegicus [4] = assay: Antialzheimer activity in po dosed rat assessed as reduction in amyloid beta (1 to 40) level in brain measured at 5 hrs post dose by ELISA; format: functional, organism-based
How it was run: (§1)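 Female rats given a single oral dose in PEG-400/EtOH/Tween 80 (84:15:1). Plasma and brain were collected 5 h postdose, 5 rats per dose, to measure drug exposure and brain Aβ levels. Values are means (n = 5) with SD.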

Rattus norvegicus [5] = assay: Antialzheimer activity in po dosed rat assessed as reduction in amyloid beta (1 to 42) level in brain measured at 5 hrs post dose by ELISA; format: functional, organism-based; how it was run: as §1
Rattus norvegicus [6] = assay: Antialzheimer activity in po dosed rat assessed as reduction in total amyloid beta level in brain measured at 5 hrs post dose by ELISA; format: functional, organism-based; how it was run: as §1
Rattus norvegicus [7] = assay: Antialzheimer activity in rat assessed as free drug concentration in plasma required for reduction in amyloid beta (1 to 42) level in brain at 1 to 10 mg/kg, po measured at 5 hrs post dose; format: functional, organism-based
Rattus norvegicus [8] = assay: Antialzheimer activity in rat assessed as total plasma concentration required for reduction in amyloid beta (1 to 42) level in brain at 1 to 10 mg/kg, po measured at 5 hrs post dose; format: functional, organism-based
Plasma [9] = assay: Free plasma concentration in rat at 1 to 10 mg/kg, po measured at 5 hrs post dose; format: ADME, organism-based; conditions: in vivo
Plasma [10] = assay: Drug metabolism in mouse plasma assessed as (4S,6S)-4-(5-amino-2,3-difluorophenyl)-6-(3,5-dimethylisoxazol-4-yl)-4-methyl-5,6-dihydro-4H-1,3-thiazin-2-amine formation at 10 mg/kg, po after 3 hrs; format: ADME, organism-based; conditions: in vivo
[11] = Plasma concentration in rat at 1 mg/kg, po after 5 hrs; format: ADME, organism-based; how it was run: as §1
[12] = Plasma concentration in rat at 3 mg/kg, po after 5 hrs; format: ADME, organism-based; how it was run: as §1
[13] = Plasma concentration in rat at 10 mg/kg, po after 5 hrs; format: ADME, organism-based; how it was run: as §1
[14] = Drug level in rat brain at 1 mg/kg, po after 5 hrs; format: ADME, organism-based; conditions: read-out: Drug uptake; how it was run: as §1
[15] = Drug level in rat brain at 3 mg/kg, po after 5 hrs; format: ADME, organism-based; conditions: read-out: Drug uptake; how it was run: as §1
[16] = Drug level in rat brain at 10 mg/kg, po after 5 hrs; format: ADME, organism-based; conditions: read-out: Drug uptake; how it was run: as §1
[17] = Ratio of drug level in rat brain to plasma at 1 mg/kg, po after 5 hrs; format: ADME, organism-based; conditions: read-out: BPR; how it was run: as §1
[18] = Ratio of drug level in rat brain to plasma at 3 mg/kg, po after 5 hrs; format: ADME, organism-based; conditions: read-out: BPR; how it was run: as §1
[19] = Ratio of drug level in rat brain to plasma at 10 mg/kg, po after 5 hrs; format: ADME, organism-based; conditions: read-out: BPR; how it was run: as §1
Cytochrome P450 1A2 = target: T1, Cytochrome P450 1A2 (Homo sapiens, UniProt P05177); assay: Inhibition of CYP1A2 (unknown origin) expressed in baculovirus infected insect cells using CEC as susbtrate incubated for 45 mins by plate reader analysis in presence of NADP+; format: ADME
T1 sequence (P05177 whole entry): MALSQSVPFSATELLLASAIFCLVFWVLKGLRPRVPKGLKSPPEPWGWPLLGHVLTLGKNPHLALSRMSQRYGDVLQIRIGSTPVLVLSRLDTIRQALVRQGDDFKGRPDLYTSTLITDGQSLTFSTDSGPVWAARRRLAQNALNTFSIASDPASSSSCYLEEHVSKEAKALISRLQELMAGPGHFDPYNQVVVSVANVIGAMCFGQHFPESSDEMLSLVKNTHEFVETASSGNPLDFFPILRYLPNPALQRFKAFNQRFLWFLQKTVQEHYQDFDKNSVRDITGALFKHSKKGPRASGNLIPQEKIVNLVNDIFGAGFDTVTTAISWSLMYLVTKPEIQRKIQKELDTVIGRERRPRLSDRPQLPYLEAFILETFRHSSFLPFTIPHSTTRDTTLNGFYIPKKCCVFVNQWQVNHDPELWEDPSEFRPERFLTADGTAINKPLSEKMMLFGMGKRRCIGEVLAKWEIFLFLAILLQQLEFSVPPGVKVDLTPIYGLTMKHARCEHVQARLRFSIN

Cytochrome P450 2C9 = Cytochrome P450 2C9 (Homo sapiens, UniProt P11712); assay: Inhibition of CYP2C9 (unknown origin) expressed in baculovirus infected insect cells using MFC as susbtrate incubated for 45 mins by plate reader analysis in presence of NADP+; format: ADME
Sequence of Cytochrome P450 2C9 (P11712 whole entry): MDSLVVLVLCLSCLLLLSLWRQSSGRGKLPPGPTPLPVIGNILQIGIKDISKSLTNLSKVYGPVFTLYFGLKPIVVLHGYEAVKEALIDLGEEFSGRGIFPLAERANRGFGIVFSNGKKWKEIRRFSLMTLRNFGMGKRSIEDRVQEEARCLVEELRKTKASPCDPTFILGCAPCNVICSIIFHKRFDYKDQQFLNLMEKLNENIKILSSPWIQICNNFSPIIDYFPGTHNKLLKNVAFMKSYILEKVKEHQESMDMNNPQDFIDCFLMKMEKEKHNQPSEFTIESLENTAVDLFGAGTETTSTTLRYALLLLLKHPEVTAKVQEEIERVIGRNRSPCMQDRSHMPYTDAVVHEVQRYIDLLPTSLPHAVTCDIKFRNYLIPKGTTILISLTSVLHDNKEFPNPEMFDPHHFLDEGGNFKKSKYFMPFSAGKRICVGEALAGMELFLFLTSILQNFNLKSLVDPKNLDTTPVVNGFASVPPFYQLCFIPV

Cytochrome P450 2C19 = Cytochrome P450 2C19 (Homo sapiens, UniProt P33261); assay: Inhibition of CYP2C19 (unknown origin) expressed in baculovirus infected insect cells using CEC as susbtrate incubated for 45 mins by plate reader analysis in presence of NADP+; format: ADME
Sequence of Cytochrome P450 2C19 (P33261 whole entry): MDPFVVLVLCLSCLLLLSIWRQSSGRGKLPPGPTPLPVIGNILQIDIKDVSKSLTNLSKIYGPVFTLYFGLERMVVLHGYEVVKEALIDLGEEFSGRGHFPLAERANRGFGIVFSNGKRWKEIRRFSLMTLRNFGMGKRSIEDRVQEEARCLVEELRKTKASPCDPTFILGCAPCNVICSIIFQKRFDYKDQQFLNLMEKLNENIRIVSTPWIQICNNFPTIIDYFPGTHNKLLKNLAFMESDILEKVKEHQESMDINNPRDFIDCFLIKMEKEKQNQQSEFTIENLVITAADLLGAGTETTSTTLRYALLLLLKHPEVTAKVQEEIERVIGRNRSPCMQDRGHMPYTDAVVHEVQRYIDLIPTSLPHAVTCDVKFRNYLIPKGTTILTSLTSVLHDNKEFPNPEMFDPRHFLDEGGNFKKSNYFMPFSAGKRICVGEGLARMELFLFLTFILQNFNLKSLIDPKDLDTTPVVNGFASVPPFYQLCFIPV

Cytochrome P450 2D6 = Cytochrome P450 2D6 (Homo sapiens, UniProt P10635); assay: Inhibition of CYP2D6 (unknown origin) expressed in baculovirus infected insect cells using AMMC as susbtrate incubated for 45 mins by plate reader analysis in presence of NADP+; format: ADME
Sequence of Cytochrome P450 2D6 (P10635 whole entry): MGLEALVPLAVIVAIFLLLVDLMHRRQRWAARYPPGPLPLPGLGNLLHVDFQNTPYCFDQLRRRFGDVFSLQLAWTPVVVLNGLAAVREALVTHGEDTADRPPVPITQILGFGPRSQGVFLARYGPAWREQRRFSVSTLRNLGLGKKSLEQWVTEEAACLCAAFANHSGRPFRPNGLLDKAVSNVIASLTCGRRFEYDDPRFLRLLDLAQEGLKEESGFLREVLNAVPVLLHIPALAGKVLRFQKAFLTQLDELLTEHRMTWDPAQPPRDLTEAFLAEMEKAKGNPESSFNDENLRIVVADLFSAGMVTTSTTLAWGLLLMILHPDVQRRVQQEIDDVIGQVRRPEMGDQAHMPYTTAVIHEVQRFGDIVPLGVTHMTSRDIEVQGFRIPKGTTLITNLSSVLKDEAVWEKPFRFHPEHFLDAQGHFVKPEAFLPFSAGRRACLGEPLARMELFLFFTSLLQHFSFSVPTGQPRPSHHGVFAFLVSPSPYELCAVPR

Cytochrome P450 3A4 [20] = target: T2, Cytochrome P450 3A4 (Homo sapiens, UniProt P08684); assay: Inhibition of CYP3A4 (unknown origin) expressed in baculovirus infected insect cells using BFC as susbtrate incubated for 45 mins by plate reader analysis in presence of NADP+; format: ADME
T2 sequence (P08684 whole entry): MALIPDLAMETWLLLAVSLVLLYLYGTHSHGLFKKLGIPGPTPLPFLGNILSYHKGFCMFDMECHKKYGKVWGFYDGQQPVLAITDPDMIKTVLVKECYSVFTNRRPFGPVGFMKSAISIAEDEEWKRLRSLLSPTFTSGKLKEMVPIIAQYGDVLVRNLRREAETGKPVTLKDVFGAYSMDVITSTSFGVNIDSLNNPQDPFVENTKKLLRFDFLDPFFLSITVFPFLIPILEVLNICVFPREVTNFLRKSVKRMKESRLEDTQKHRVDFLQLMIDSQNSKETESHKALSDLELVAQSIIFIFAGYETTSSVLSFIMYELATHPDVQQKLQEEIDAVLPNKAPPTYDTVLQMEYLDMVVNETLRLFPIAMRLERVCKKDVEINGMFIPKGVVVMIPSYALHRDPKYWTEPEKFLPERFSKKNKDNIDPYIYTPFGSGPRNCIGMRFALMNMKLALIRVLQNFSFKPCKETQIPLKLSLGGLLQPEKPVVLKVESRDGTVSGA

Cytochrome P450 3A4 [21] = target: T2, Cytochrome P450 3A4; assay: Inhibition of CYP3A4 (unknown origin) expressed in baculovirus infected insect cells using benzyloxyresorufin as susbtrate incubated for 45 mins by plate reader analysis in presence of NADP+; format: ADME
Cytochrome P450 2C8 = target: T3, Cytochrome P450 2C8 (Homo sapiens, UniProt P10632); assay: Inhibition of CYP2C8 (unknown origin); format: ADME
T3 sequence (P10632 whole entry): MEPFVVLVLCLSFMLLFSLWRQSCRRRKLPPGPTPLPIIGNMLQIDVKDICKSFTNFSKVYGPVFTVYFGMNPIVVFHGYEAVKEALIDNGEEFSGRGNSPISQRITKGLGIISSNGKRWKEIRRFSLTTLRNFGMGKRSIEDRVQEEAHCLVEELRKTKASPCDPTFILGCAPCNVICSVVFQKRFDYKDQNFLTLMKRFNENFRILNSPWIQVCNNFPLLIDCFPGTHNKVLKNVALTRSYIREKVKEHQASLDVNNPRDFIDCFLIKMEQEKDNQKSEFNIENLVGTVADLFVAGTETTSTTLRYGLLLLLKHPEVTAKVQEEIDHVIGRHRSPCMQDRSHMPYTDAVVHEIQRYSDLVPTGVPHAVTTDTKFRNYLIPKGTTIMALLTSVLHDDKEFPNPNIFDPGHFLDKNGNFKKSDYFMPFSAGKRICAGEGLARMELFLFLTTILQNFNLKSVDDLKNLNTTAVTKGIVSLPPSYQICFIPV

[22] = Plasma protein binding in rat at 1 to 10 mg/kg, po measured at 5 hrs post dose; format: ADME, organism-based; conditions: read-out: PPB (converted)
Salmonella typhimurium = assay: Mutagenicity in Salmonella typhimurium by Ames test; format: toxicity, organism-based; conditions: salmonella enterica subsp. enterica serovar typhimurium
Rattus norvegicus [23] = assay: Antialzheimer activity in rat assessed as reduction in amyloid beta level in brain at 30 mg/kg, po measured at 5 hrs post dose by ELISA; format: functional, organism-based

- IC50 (Beta-secretase 1): 180 nM
Compound: Cc1oncc1[C@]1(C)C[C@@H](c2cc(-c3cncnc3)c(F)cc2F)N=C(N)S1 (racemic)

- IC50 (Beta-secretase 1): 31 nM
- remaining at 10 min, 0.5 µM [1]: 78%
- remaining at 10 min, 0.5 µM [2]: 76%
- remaining at 10 min, 0.5 µM [3]: 75%
Compound: Cc1noc(C)c1[C@@H]1C[C@@](C)(c2cc(NC(=O)c3ccc(Cl)cn3)c(F)cc2F)N=C(N)S1

- IC50 (Beta-secretase 1): 70 nM
Compound: Cc1noc(C)c1[C@@H]1C[C@@H](c2cc(-c3cncnc3)c(F)cc2F)N=C(N)S1

- IC50 (Beta-secretase 1): 0.9 nM
- remaining at 10 min, 0.5 µM [1]: 81%
- remaining at 10 min, 0.5 µM [2]: 69%
- remaining at 10 min, 0.5 µM [3]: 74%
- EC50 (Rattus norvegicus [7]): 13 nM
- EC50 (Rattus norvegicus [8]): 260 nM
- Cp(f) (Plasma [9]): 13 nM
- Drug metabolism (Plasma [10]): metabolite_detected
- concentration at 5 h [11]: 150 nM
- concentration at 5 h [12]: 360 nM
- concentration at 5 h [13]: 1500 nM
- concentration at 5 h [14]: 67 nM
- concentration at 5 h [15]: 160 nM
- concentration at 5 h [16]: 420 nM
- Kp at 5 h [17]: 0.44
- Kp at 5 h [18]: 0.46
- Kp at 5 h [19]: 0.3
- IC50 (Cytochrome P450 1A2): > 20000 nM
- IC50 (Cytochrome P450 2C9): > 20000 nM
- IC50 (Cytochrome P450 2C19): > 20000 nM
- IC50 (Cytochrome P450 2D6): > 20000 nM
- IC50 (Cytochrome P450 3A4 [20]): > 20000 nM
- IC50 (Cytochrome P450 3A4 [21]): > 20000 nM
- IC50 (Cytochrome P450 2C8): 5000 nM
Compound: COc1cnc(C(=O)Nc2cc(F)c(F)c([C@]3(C)C[C@@H](c4c(C)noc4C)SC(N)=N3)c2)cn1
- inhibition in vivo at 10 mg/kg (Mus musculus): 85%
- inhibition (Rattus norvegicus [4]): Dose-dependent effect
- inhibition (Rattus norvegicus [5]): Dose-dependent effect
- inhibition (Rattus norvegicus [6]): Dose-dependent effect

- IC50 (Beta-secretase 1): 290 nM
Compound: COc1ccc([C@@H]2C[C@@H](c3cc(-c4cncnc4)c(F)cc3F)N=C(N)S2)cc1OC

- IC50 (Beta-secretase 1): 1100 nM
Compound: COc1ccc([C@@H]2C[C@@H](c3cccc(-c4cncnc4)c3)N=C(N)S2)cc1OC

- IC50 (Beta-secretase 1): 160 nM
- remaining at 10 min, 0.5 µM [1]: 38%
- remaining at 10 min, 0.5 µM [2]: 43%
- remaining at 10 min, 0.5 µM [3]: 38%
Compound: Cc1noc(C)c1[C@@H]1C[C@@](C)(c2cccc(NC(=O)c3ccc(Cl)cn3)c2F)N=C(N)S1

- IC50 (Beta-secretase 1): 2.3 nM
- remaining at 10 min, 0.5 µM [1]: 39%
- remaining at 10 min, 0.5 µM [2]: 26%
- remaining at 10 min, 0.5 µM [3]: 13%
Compound: Cc1noc(C)c1[C@@H]1C[C@@](C)(c2cc(F)cc(NC(=O)c3ccc(Cl)cn3)c2)N=C(N)S1

- fraction unbound at 5 h [22]: 0.05
Compound: Cc1noc(C)c1[C@@H]1C[C@@](C)(c2cc(N)cc(F)c2F)N=C(N)S1
- Activity (Salmonella typhimurium): Non-toxic

- IC50 (Beta-secretase 1): 5 nM
Compound: Cc1noc(C)c1[C@@H]1C[C@@H](c2cc(NC(=O)c3ccc(Cl)cn3)ccc2F)N=C(N)S1

- remaining at 10 min, 0.5 µM [1]: 23%
- remaining at 10 min, 0.5 µM [2]: 49%
- remaining at 10 min, 0.5 µM [3]: 48%
Compound: Cc1noc(C)c1[C@@H]1C[C@@](C)(c2cc(-c3cncnc3)c(F)cc2F)N=C(N)S1
- inhibition (Rattus norvegicus [23]): Active

- IC50 (Beta-secretase 1): 0.7 nM
- remaining at 10 min, 0.5 µM [1]: 87%
- remaining at 10 min, 0.5 µM [2]: 63%
- remaining at 10 min, 0.5 µM [3]: 58%
Compound: Cc1noc(C)c1[C@@H]1C[C@@](C)(c2cc(NC(=O)c3ccc(Cl)cn3)cc(F)c2F)N=C(N)S1

- IC50 (Beta-secretase 1): 3700 nM
Compound: Cc1noc(C)c1[C@]1(C)C[C@@H](c2cc(-c3cncnc3)c(F)cc2F)N=C(N)S1 (relative stereo)
